Experimental data gathered from unrelated publications.
Lines come from different studies, so protocols differ.
Target: Myosin light chain kinase family member 4 (MYLK4, Homo sapiens, UniProt Q86YV6)
One construct used (Q86YV6 1-388): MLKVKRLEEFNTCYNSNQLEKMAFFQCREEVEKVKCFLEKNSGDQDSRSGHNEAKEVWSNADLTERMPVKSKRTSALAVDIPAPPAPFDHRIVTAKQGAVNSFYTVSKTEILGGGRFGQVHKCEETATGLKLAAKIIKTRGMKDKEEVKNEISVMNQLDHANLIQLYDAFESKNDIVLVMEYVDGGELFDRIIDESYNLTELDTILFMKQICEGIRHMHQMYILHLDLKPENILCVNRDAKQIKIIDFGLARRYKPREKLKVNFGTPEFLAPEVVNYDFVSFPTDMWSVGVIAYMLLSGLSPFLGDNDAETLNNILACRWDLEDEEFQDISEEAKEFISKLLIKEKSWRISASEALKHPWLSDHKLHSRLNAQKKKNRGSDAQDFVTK

| SMILES | observed | technique | concentration | remaining binding [%] |
| --- | --- | --- | --- | --- |
| COc1cnc(Nc2cccc(S(N)(=O)=O)c2)nc1N1CCN(c2ccccc2)C(=O)C1 | binding | competition with immobilised ligand | 1 µM | 100 |
| O=C(NCCCN1CCOCC1)c1ccc(Nc2ncc(Cl)c(-c3ccc(Cl)s3)n2)cc1 | binding | competition with immobilised ligand | 1 µM | 0.05 |
| O=S(=O)(NC1CCC(c2cc(F)ccc2F)(S(=O)(=O)c2ccc(Cl)cc2)CC1)C(F)(F)F (stereo not shown) | cell-free assay | competition with immobilised ligand | 1 µM | 100 |
| N[C@H]1CCN(c2nccc(-c3cnn4ncccc34)n2)C1 | binding |  | 1 µM | 100 |
| Nc1ncc2c(n1)-c1c([nH]c3ccc(C#CC4CC4)cc13)CCCC2 | binding | competition with immobilised ligand | 1 µM | 83 |
| O=C(NCCCN1CCOCC1)c1ccc(Nc2nccc(-c3cc4ccccc4s3)n2)cc1 | binding | competition with immobilised ligand | 1 µM | 0.1 |
| CC1CCCN1c1nccc(-c2cnn3ncccc23)n1 (stereo not shown) | binding |  | 1 µM | 100 |
| CCN1CCN(Cc2ccc(C(=O)Nc3ccc(C)c(Oc4ccc5c(c4)CC(=O)N5)c3)cc2C(F)(F)F)CC1 | binding | competition with immobilised ligand | 1 µM | 84 |
| O=C(NCC1CCOCC1)c1n[nH]cc1NC(=O)c1c(F)cccc1F | binding | competition with immobilised ligand | 1 µM | 100 |
| C[C@@H](c1ccc(-n2cnc3c(N)ncnc32)cc1)N1CCc2nn(C)c(Cc3ccccc3)c2C1=O | binding | competition with immobilised ligand | 0.1 µM | 100 |
| CN(C)c1ncc(F)c(-c2cnn3ncccc23)n1 | binding |  | 1 µM | 100 |
| CCS(=O)(=O)c1cc2cc(C[C@@](O)(CC(C)(C)c3ccc(F)cc3C(N)=O)C(F)(F)F)[nH]c2cn1 | cell-free assay | competition with immobilised ligand | 1 µM | 100 |
| FC(F)(F)Oc1cccc(-c2cnc3ccc(-c4ccncc4)nn23)c1 | cell-free assay | competition with immobilised ligand | 5 µM | 0.35 |
| Cc1nc(Cc2cccc(C(F)(F)F)c2)sc1-c1ccc(C(N)=O)nc1 | cell-free assay | competition with immobilised ligand | 1 µM | 91 |
| Cc1cnn2ncc(-c3ccnc(N(C)C)n3)c2c1 | binding |  | 1 µM | 80 |
| CC(=O)c1c(NS(C)(=O)=O)c2cc(-c3ccc(Cl)cc3)c(-c3ccc(Cl)cc3Cl)nc2n(C)c1=O | cell-free assay | competition with immobilised ligand | 1 µM | 100 |
| CN(C)c1nccc(-c2cnn3ncccc23)n1 | binding |  | 1 µM | 88 |
| COc1cccc(CNC(=O)c2nc3scc(COCc4ccc(C(=O)O)cc4)c3c(=O)[nH]2)c1 | cell-free assay | competition with immobilised ligand | 1 µM | 100 |
| Cc1cnc(Nc2ccc(C(=O)N3CCC(N4CCCC4)CC3)cc2)nc1-c1cc2ccccc2s1 | binding | competition with immobilised ligand | 1 µM | 0 |
